High-throughput results deposited in PubChem by several laboratories.
Compounds with a hit are over-represented: about 2% of the library has one in this group of screens.
LGR2 antag = inhibitors of bursicon-induced LGR2 CRE-luciferase signal, primary screen, cell-based, HEK293, CRE-luciferase reporter, bursicon stimulation | actives 0.35% (n = 380,000) | Drosophila bursicon receptor LGR2 (rickets) | inhibition, % at 9.99 µM | AID 720647, 2013 | bursicon-stimulated, 4 h;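 active means drop in luminescence signal, shown as inhibition above about 50% in the replicate tests, limit read from the data, passing the limit was not always enough; inconclusive means probably only some replicates passing the limit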;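 further: agonist challenge used bursicon conditioned medium at about half maximal strength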
TROY signal inh = inhibitors of TROY-driven NF-kB signaling, primary screen, Q293 LMP1-TROYcd cells, NF-kB luciferase, uHTS | inhibition, % at 10 µM | actives 0.98% (n = 360,000) | AID 1347056, 2019 | Q293 LMP1-TROYcd NF-kB luciferase reporter, 4 h;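 active means compounds whose plate-normalised and pattern-corrected inhibition of the luciferase reporter signal at the single screening dose is 50% or more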
TWEAK Fn14 block = inhibitors of TWEAK-Fn14 signaling, primary screen, luciferase reporter cells, uHTS. AID 1159606, 2016. inhibition, % at 10 µM. actives 2% (n = 360,000). TWEAK-stimulated Fn14 reporter cells, luciferase luminescence, 8 h; in the data active means inhibition above about 50%
CaV13 FRET inh = Primary screen for inhibitors of IQ motif and Ca2+-dependent inactivation inhibitor domain binding in CACNA1D, Förster resonance energy transfer in living cells, …; HEK cells, CFP/YFP FRET ICDI-IQ, plate reader, 10 min; percent FRET-ratio fall versus neutral wells; inhibition, % at 12.3 µM; actives 0.098% (n = 340,000);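 active means mean replicate inhibition of at least 30% and at least 1% of replicates passing that level; inconclusive means only one of the two criteria is met; inactive means neither criterion is met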;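 further: 0% = median of the neutral control wells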
Xi reactivation = activators of inactive X chromosome reactivation, primary screen, imaging, XiGFP fibroblasts, GFP high-content imaging, set 2; XiGFP mouse fibroblasts, % GFP-positive cells imaging, 3 d; cells co-treated with 5-aza-dC sensitizer; scaled so ellipticine positive control = 100%; activation, % at 7.58 µM; actives 0.055% (n = 360,000);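 active means mean normalized replicate activation at least 10% and every replicate at or above 10%; inconclusive means only one of the two criteria met; inactive means mean below 10% and not all replicates reach 10%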;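 further: 0% = median of on-plate neutral control wells and 100% = ellipticine 6 µM median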
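assay system = SV40-immortalized XiGFP fibroblast cells, line 68-5-11 | buffer or medium = DMEM plus 5-aza-dC sensitizer | doses = single-point pinned compound dosing | times = 3-day compound exposure, then 15 min fixation at room temperature | benchmarks = positive control ellipticine, 6 µM final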
The depositor's hits bear a star; u = inconclusive; x = no result shown.

SMILES	LGR2 antag	TROY signal inh	TWEAK Fn14 block	CaV13 FRET inh	Xi reactivation
COc1cccc(N=Nc2ccc3ccccc3c2O)c1	16	58*	75*	-4	0
CCCC(=O)Nc1ccc2c(c1)C(=O)N(C)[C@@H]1CC[C@@H](CC(=O)NCCc3ccccc3)O[C@H]1CO2	-6	x	x	x	0
C[C@H](CO)N1C[C@H](C)[C@H](CN(C)Cc2ccc(F)cc2)Oc2cc(C#CCN(C)C)ccc2S1(=O)=O	-3	x	x	x	0
c1ccc(COc2ccc(CN3CCN(c4ccccn4)CC3)cc2)cc1	x	57*	15	x	x
Cc1ccc(NC(=O)/C(C#N)=C/c2cc(C)n(-c3ccc(N4CCOCC4)c([N+](=O)[O-])c3)c2C)c(C)c1	6	13	54*	x	x
O=C(Cn1ncc(Cl)c(Cl)c1=O)Nc1ccc2c(c1)OCO2	-9	2	75*	-14	1
COc1ccc2[nH]c3c(N4CC(C)OC(C)C4)ncnc3c2c1 (configuration not stated)	x	x	x	-4	x
O=C(COC(=O)c1ccccc1-n1cnnn1)c1ccccc1	1	36	30	-5	0
C[C@H]1CCCCO[C@H](CN(C)C(=O)c2ccccc2)[C@@H](C)CN([C@@H](C)CO)C(=O)c2cc(NS(=O)(=O)c3ccc(F)cc3)ccc2O1	3	x	x	x	0
CN(C)C(=O)c1ccc(-c2ccc3c(c2)[C@H]2[C@H](CCN2Cc2cncnc2)[C@H](CO)N3)cc1	12	x	x	x	0
O=C(/C=C/c1ccco1)Nc1ccc(Oc2ccc(Cl)cc2)cc1	x	6	51*	x	x
O=C1C(=C(I)I)c2ccccc2-c2ccccc21	103*	64*	104*	-6	3
Cc1ccc(-c2nc(C)c(C(=O)O)s2)cc1	u	-17	63*	3	0
CNC[C@H]1OCCCC[C@H](C)Oc2ccc(NS(=O)(=O)c3ccc(C)cc3)cc2C(=O)N([C@@H](C)CO)C[C@@H]1C	x	x	x	x	0
Cc1noc(C)c1NC(=O)Nc1ccc2c(c1)CC(=O)N([C@@H](C)CO)C[C@H](C)[C@@H](CN(C)Cc1ccc(Oc3ccccc3)cc1)O2	-1	x	x	x	0
CCc1ccc(-c2nc(CSCC(=O)N3CCN(c4ncccn4)CC3)c(C)o2)cc1	4	79*	51*	-7	0
C[C@H]1CN([C@@H](C)CO)C(=O)Cc2cc(NC(=O)C3CC3)ccc2O[C@H]1CN(C)S(=O)(=O)c1cccs1	7	x	x	x	0
O=C1CC(NNc2nc3ccccc3s2)C(=O)N1c1ccc(F)cc1 (configuration not stated)	8	69*	16	-14	0
COc1ccc(C(C(=O)NC2CCCCC2)N(C(=O)CCl)c2cccc(Cl)c2)cc1 (configuration not stated)	x	-37	58*	-5	0
N/C(=N\OC(=O)c1ccccc1Cl)c1ccccc1	60*	13	43	-4	x
C[C@@H]1CCCCO[C@H](CN(C)Cc2ccc3c(c2)OCO3)[C@@H](C)CN([C@@H](C)CO)C(=O)c2cc(NS(=O)(=O)c3ccccc3)ccc2O1	-7	x	x	x	0
COc1ccccc1S(=O)(=O)N1[C@@H]2CNC[C@H]1[C@H]2c1ccc(-c2ccccc2C)cc1	21	x	x	x	0
O=C(Nc1ccc2c(c1)[C@@H]1C[C@H](CC(=O)N3CCOCC3)O[C@H](CO)[C@@H]1O2)NC1CCCC1	-9	x	x	x	0
Cc1ccc(C(C)C)c(OCC(=O)c2c(O)c3ccccc3oc2=O)c1	x	51*	15	x	x
C[C@@H]1C/C=C\C[C@@H](c2ccc3c(c2)OCO3)NC(=O)[C@@H](c2ccccc2)CC(=O)N1	x	x	x	x	0
SMILES	LGR2 antag	TROY signal inh	TWEAK Fn14 block	CaV13 FRET inh	Xi reactivation
Nc1nonc1-c1nc2ccccc2n1Cc1ccc(F)cc1Cl	x	54*	-24	-3	x
O=C1CC(c2ccccc2)CC(O)=C1C=NCc1ccc(Cl)c(Cl)c1 (configuration not stated)	x	x	76*	x	x
COc1cccc(CNC(=O)C[C@@H]2C=C[C@@H](NC(=O)C3CC3)[C@@H](CO)O2)c1	-3	x	x	x	-1
O=S1(=O)C=C(Sc2nnc(-c3ccccc3)o2)c2ccccc21	x	62*	103*	x	x
COCCc1nc2ccc(C(=O)NCc3cccc(-n4cccn4)c3)cc2o1	4	-5	0	-3	0
COc1ccc(C(NC(=O)C2CCN(CCOc3ccc(Cl)cc3Cl)CC2)c2cccs2)cc1 (configuration not stated)	x	51*	-4	-6	0
Cc1cc(C)cc(S(=O)(=O)Cc2noc(C(=O)NCc3ccccc3)c2C(=O)NCc2ccccc2)c1	-17	-6	9	-10	0
S=c1[nH]nc(-c2cc(-c3ccccc3)n[nH]2)n1/N=C/C(Br)=C/c1ccccc1	1	-36	75*	-3	1
CCCC(C(=O)Nc1ccc(C)c(S(=O)(=O)N2CCOCC2)c1)c1ccccc1 (configuration not stated)	0	-16	-17	-1	0
C[C@@H]1CCCCO[C@@H](CN(C)C(=O)Cc2ccccc2)[C@@H](C)CN([C@H](C)CO)C(=O)c2cc(NC(=O)CCC(F)(F)F)ccc2O1	-16	x	x	x	0
Cc1nc2cc(NC(=O)c3ccc(S(=O)(=O)N(C)c4ccccc4)cc3)ccc2o1	-16	14	74*	-7	0
O=C(C[n+]1cccc2ccccc21)c1ccc(Br)cc1	6	19	18	-29	0
COc1cccc(S(=O)(=O)N[C@H]2CC[C@@H](CC(=O)NCc3ccccc3)O[C@@H]2CO)c1	11	x	x	x	1
CC(C)C#Cc1ccc2c(c1)O[C@H](CN(C)C(=O)C1CCC1)[C@@H](C)CN([C@H](C)CO)S2(=O)=O	9	x	x	x	-1
COc1ccc(NC(=O)Nc2ccc3c(c2)[C@H]2C[C@H](CC(=O)NCc4ccccc4F)O[C@H](CO)[C@H]2O3)cc1	-2	x	x	x	0
Nc1nc(Nc2ccccc2)nc(NC2CCCCC2)c1[N+](=O)[O-]	0	74*	32	-4	0
Cn1c(SCC(=O)c2ccc(F)cc2)nc2cccnc21	x	3	61*	0	x
COc1ccc(-c2cc(NC(C)=O)c3ncc(-c4cccc(C(C)=O)c4)n3c2)cc1OC	10	62*	4	-4	0
Cc1noc(C)c1S(=O)(=O)N(C)C[C@H]1Oc2ccc(NC(=O)Nc3ccc4c(c3)OCO4)cc2CC(=O)N([C@H](C)CO)C[C@H]1C	-8	x	x	x	0
COc1ccc(CCNC(=O)c2cc3c(=O)n4ccccc4nc3n(CCCN3CCOCC3)c2=N)cc1	-4	-11	-3	-6	0
